The pKa is the pH at which an ionisable group is half protonated. Read a low pKa as a group that gives up its proton readily. The term MIC denotes the smallest concentration in the dilution series that meets the test's criterion for growth inhibition.

Results on 1 compound are retold here after ChEMBL document CHEMBL4028907, “Semisynthesis and Biological Evaluation of Xanthone Amphiphilics as Selective, Highly Potent Antifungal Agents to Combat Fungal Resistance” (J Med Chem, 2017).

The nature of data set [1]: Selectivity index, ratio of HC50 for New Zealand white rabbit RBC to MIC for Candida albicans ATCC 10231.
Data set [2] in a line: Dissociation constant, pKa of compound. Type of data set: physicochemical.
For another data set, the system named is Staphylococcus aureus. The experiment in a line: Antibacterial activity against Staphylococcus aureus DM4001R by two fold serial dilution method. The data set is classed as functional. Put shortly: (§1)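 Broth microdilution (CLSI, minor modifications) in Sabouraud dextrose, Mueller−Hinton or RPMI 1640 broth; two-fold serial dilutions of compound from stock to final 100 to 0.78 μg/mL. MIC taken as lowest concentration giving no visible growth.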

In a further data set the test system is Pseudomonas aeruginosa. The data set can be described thus: Antibacterial activity against Pseudomonas aeruginosa DM23155 by two fold serial dilution method. Type of data set: functional. In short, it runs like this:
as §1

For data set [3], the system named is Candida albicans. The experiment in a line: Antifungal activity against Candida albicans ATCC90028 after 24 hrs by two fold serial dilution method. Type of data set: functional. As to conditions: ATCC90028, 24 h. Put shortly:
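Candida grown on Sabouraud dextrose agar at 35 °C for 24 h, adjusted to ~5×10^3 CFU/mL. Two-fold dilutions from 100 to 0.78 μg/mL in Sabouraud dextrose broth, incubated at 35 °C for 24 h. MIC is the lowest concentration inhibiting growth by eye and by OD600. CLSI-based with minor modifications.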

Data set [4] relates to Fusarium solani. The data set can be described thus: Antifungal activity against Fusarium solani MYA3636 after 48 hrs by two fold serial dilution method. The data set is classed as functional. The settings on record: MYA3636, 48 h. Put shortly: (§2)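 Moulds grown on potato dextrose agar, 30 °C, 4 days; inoculum adjusted to about 5×10^3 CFU/mL. Two-fold serial dilutions in RPMI-1640 broth, 100 to 0.78 μg/mL final, mixed with equal volume of cell suspension; incubated 30 °C, 48 h. MIC = lowest concentration inhibiting growth, judged visually and by OD530.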

Data set [5] concerns Fusarium solani. The data set can be described thus: Antifungal activity against Fusarium solani 46492 after 48 hrs by two fold serial dilution method. Type of data set: functional. As to conditions: Fusarium solani, 46492, 48 h. In short, it runs like this: as §2
The test system of data set [6] is Aspergillus flavus. The data set can be described thus: Antifungal activity against Aspergillus flavus TCC 204304 after 48 hrs by two fold serial dilution method. The settings on record: TCC 204304, 48 h. Type of data set: functional. In short, it runs like this: as §2
Data set [7] deals with Aspergillus flavus. The experiment in a line: Antifungal activity against Aspergillus flavus TCC MYA3631 after 48 hrs by two fold serial dilution method. Type of data set: functional. The settings on record: TCC MYA3631, 48 h. Put shortly:
as §2

The next data set has as its system Aspergillus fumigatus. The experiment in a line: Antifungal activity against Aspergillus fumigatus TCC 90906 after 48 hrs by two fold serial dilution method. The data set is classed as functional. The settings on record: TCC 90906, 48 h. Put shortly: as §2
The test system of data set [8] is Candida albicans. The experiment in a line: Synergistic antifungal activity against drug resistant Candida albicans DF2672R after 24 hrs in presence of terbinafine by checkerboard assay. The data set is classed as functional. Put shortly: (§3)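 Checkerboard combination of each compound with a second antifungal, following a previously reported procedure. FIC = MIC of A in combination/MIC of A alone + MIC of B in combination/MIC of B alone.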

The subject of data set [9] is Candida albicans. The experiment in a line: Synergistic antifungal activity against drug resistant Candida albicans DF2672R after 24 hrs in presence of natamycin by checkerboard assay. Type of data set: functional. In short, it runs like this:
as §3

For another data set, the system named is Fusarium oxysporum. The data set can be described thus: Antifungal activity against Fusarium oxysporum 64530 after 48 hrs by two fold serial dilution method. Type of data set: functional. The settings on record: Fusarium oxysporum, 64530, 48 h. In short, it runs like this: as §2
Data set [10] can be described thus: Selectivity index, ratio of IC50 for human corneal fibroblasts to MIC for drug resistant Candida albicans DF2672R.
A further data set concerns Lipid bilayer. The experiment in a line: Induction of membrane permiablization in calcein loaded DOPC/DOPE/PI large unilamellar vesicles assessed as calcein leakage at 1:4 compound to lipid ratio after 1 to 2 hrs by fluorescence assay relative to control. Put shortly:
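LUVs (DOPC/DOPE/PI 2:1:1 with 15 wt % ergosterol, about 100 nm) made by film hydration and extrusion, loaded with 80 mM calcein in HEPES buffer pH 7.4. Free dye removed by G-50 column. Compound added in 0.5% DMF at 50 μM final phospholipid. Emission read at 520 nm (excitation 490 nm); leakage normalized to 1% Triton X-100.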

Data set [11] is described as follows: Cytotoxicity against human corneal fibroblasts assessed as cell viability at 100 uM after 4 hrs by LDH assay relative to control. The data set is classed as cell-based, Corneal fibroblast. As to conditions: read-out: Activity. In short, it runs like this:
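LDH release assay on human corneal fibroblasts seeded at 10000 cells per well, exposed to a range of compound concentrations up to 100 μM. 1% Triton X-100 served as positive control and 0.5% DMSO as negative control; biological replicates.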

Molecules are shown by their SMILES. Values after ≈ are worked out from the molar mass of the structure shown.

Turning to `COc1c(OCC(O)CNC(=N)N)cc2oc3cc(OCC(O)CNC(=N)N)c(CC=C(C)C)c(O)c3c(=O)c2c1CC=C(C)C` (stereo unspecified), the values for the Selectivity Index in [1] and in data set [10] were 61 and 41 - 82, respectively. Moreover, in [2], the pKa is 12.5. For the same compound, the MIC was 1.56 to 3.13 µg/mL (≈ 2.43 to 4.88 µM) against Staphylococcus aureus; 25 to 50 µg/mL (≈ 39 to 78 µM) against Pseudomonas aeruginosa; 0.78 µg/mL (≈ 1.22 µM) against Candida albicans [3]; 3.13 µg/mL (≈ 4.88 µM) with Fusarium solani [4]; 3.13 µg/mL (≈ 4.88 µM) in the data set with Fusarium solani [5]; 6.25 µg/mL (≈ 9.75 µM) with Aspergillus flavus [6]. The MIC against Aspergillus flavus [7] turned out to be 6.25 µg/mL (≈ 9.75 µM); in the data set on Aspergillus fumigatus, 6.25 µg/mL (≈ 9.75 µM); against Fusarium oxysporum, 3.13 µg/mL (≈ 4.88 µM). Besides, the “fractional inhibitory concentration index (FICI)” value is 0.44 in the data set on Candida albicans [8] and 1.08 in the data set with Candida albicans [9]. The Activity with Lipid bilayer was 75.6%. Moreover, the viability at 4 h, 100 µM in data set [11] was determined as 44.4%.
